In the library only some 0.57% were active in any assay of this set; here they are far more common.
pCIP destab: p/CIP-EGFP fusion destabilizers, primary screen, fluorescence, F442A cells. Q05BA5. 16 h. decrease of EGFP signal, % at 10 µM. 290,000 tested, 0.01% active. AID 1984, 2009;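 active means EGFP signal decrease of at least 30% at 10 µM or well 3 SD below plate mean, unless failing retest; inactive means the rest, including hits failing retest or dose response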
VLA-4 inh: inhibition in human VLA-4 binding assay, primary screen, VLA-4 allosteric modulator project, MLPCN library, flow cytometry, VLA-4 expressing cells; ligand binding flow cytometry; inhibition, % (about 7 µM as worked out from the volumes in the protocol); 330,000 tested, 0.2% active; AID 2557, 2010; in the data active means inhibition above about 50%
Arr AP2 block: inhibitors of beta-arrestin/AP2 binding, primary screen, biochemical, GPCR trafficking, flow cytometry | beta-arrestin 1 C-terminal peptide binding to AP2 beta2-adaptin appendage (human) | FITC-arrestin peptide / GST-AP2 beads; AP2 beta2 appendage carries R879A mutation | inhibition, % at 10 µM | 340,000 tested, 0.31% active;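 active means inhibition above a set limit, near 3 SD of compounds lacking own fluorescence, cut at about 54% in these data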
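Material – AP2 appendage R879A on GSH beads · Buffer or medium – PBS with 0.05% Tween 20 and 0.1% BSA · Probe or stimulus – fluorescein-tagged arrestin peptide at 50 nM final · Incubation – compound with beads 12 min RT, then probe 1 h RT · Detection – high-throughput flow cytometry of beads, ex 488, em 535 nm · Evaluation – percent response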
JMJD2C inh: inhibitors of GASC-1 histone demethylase, primary screen, biochemical, fluorescence, DELFIA europium | inhibition, % at 2.35 µM | 330,000 tested, 0.069% active | GST-JMJD2C(1-420) H3K9me3 demethylation | Lysine-specific demethylase 4C (Homo sapiens), Q9H3R0 | AID 2099, 2009;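 active means more than half of a compound's replicate wells show inhibition beyond 50%, single wells judged on their own value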;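 further: signal counts dimethyl H3K9 product captured on neutravidin plate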
Hits are given with their value; - = inactive; . = not tested or not shown.

SMILES | pCIP destab | VLA-4 inh | Arr AP2 block | JMJD2C inh
CC1(C)CC(=O)C2=C(C1)OC(N)=C(C#N)C2c1ccccc1OC(=O)N1CCOCC1 (stereo not drawn) | - | - | - | -
CC(=O)Nc1ccc2nc(-c3cccs3)[nH]c2c1 | - | 93.6 | - | -
N#Cc1cc(-c2ccccc2)nnc1Sc1ccccc1 | - | - | - | 102
Cc1cccc(NC(=O)C2CCCN(S(=O)(=O)c3cccc4nsnc34)C2)n1 (stereo not drawn) | - | - | - | -
CCn1c(SCC(=O)N2CCCC2=O)nnc1-c1cccs1 | . | - | - | -
CCN(CC)c1ccc(NC2=C(Cl)C(=O)c3ccccc3C2=O)cc1 | - | 54.0 | 54.6 | -
Cc1cccc(N2C(=O)C3C4C=CC(C4)C3C2=O)c1 (stereo not drawn) | - | - | - | 54
CSc1ccc(C=NNc2ccc(S(=O)(=O)Nc3ccccc3C(=O)O)cc2[N+](=O)[O-])cc1 | . | - | - | 103.3
CCN(C[C@H]1N[C@@](C)(C(=O)OC)[C@H]2C(=O)N(C)C(=O)[C@@H]12)C(=O)Nc1ccccc1 | . | - | - | 54.5
COc1cc2c(cc1OC)C(c1cc(Br)ccc1O)N(C(C)=O)CC2 (stereo not drawn) | . | - | - | -
Cc1ccccc1-c1ccc(=O)n(CC(=O)Nc2ccc(N3CCOCC3)cc2)n1 | - | - | - | 57.3
O=C(Cn1ncc(Cl)c(Cl)c1=O)NC1CCS(=O)(=O)C1 (stereo not drawn) | - | - | - | .
O=C1/C(=C\c2cc(Br)cc(Br)c2O)SC(=S)N1Cc1ccccc1 | - | - | - | -
O=c1[nH]cnc2c1c(-c1ccccc1)cn2-c1ccccc1 | - | - | - | 62.2
Clc1cccc(C2Nc3cccc4cccc(c34)N2)c1 | - | - | 54.9 | -
COc1cc(OC)cc(C(=O)Nc2ccc(-n3cnnn3)c(C)c2)c1 | - | - | - | 89
Cc1ccc(NC(=O)Nc2cc(Cl)ccc2C2COC(=O)C2=N)cc1 (stereo not drawn) | - | 55 | - | -
CCN1c2ccccc2N(C)C1(C)c1ccccc1 (stereo not drawn) | - | - | 75 | -
Cn1c2c(c(=O)n(C)c1=O)CN(CCCN1CCOCC1)CN2 | - | - | - | 53.4
Cc1ccnc2nc(C(=O)OCC(=O)N3CC(C)CC(C)C3)nn12 (stereo not drawn) | . | . | - | .
Cc1ccsc1/C=N/NC(=O)CNC(=O)c1cccc([N+](=O)[O-])c1C | - | 55.6 | - | -
O=C1C=CC(=O)c2c(O)c(CO)c(CO)c(O)c21 | . | . | 57.8 | .
CCOC(=O)C1(C)NC(c2cccs2)C2C(=O)N(c3ccc(OC)cc3)C(=O)C21 (stereo not drawn) | - | - | . | 55
Cn1cccc1-c1nc2ccc(NC(=O)c3cccs3)cc2[nH]1 | - | - | - | 58.2
O=C(CSc1nnc(CNC(=O)c2cccs2)o1)c1ccccc1 | - | - | - | 96.6
SMILES | pCIP destab | VLA-4 inh | Arr AP2 block | JMJD2C inh
CC(=O)Oc1ccc(-c2ccc(C(=O)OCC(=O)c3c(N)n(C)c(=O)n(C)c3=O)cc2)cc1 | . | - | - | -
Nc1ncnc2c1ncn2[C@@H]1O[C@H](CNCC#Cc2ccccc2)[C@@H](O)[C@H]1O | . | - | - | 54
CC1CN(S(=O)(=O)c2ccc(Cl)c(C(F)(F)F)c2)CC(C)O1 (stereo not drawn) | - | - | 70.1 | -
COc1cccc(-n2nnc3c(=O)n(Cc4ccccc4F)cnc32)c1 | - | - | - | 92.3
COc1ccc(CNN2CCCCC2C(=O)Nc2ccc(OC)c(OCC(C)C)c2)cc1OC (stereo not drawn) | - | - | - | -
N#Cc1cc(-c2ccccc2)nnc1Sc1ccc(F)cc1 | - | - | - | -
CCOc1ccc(NC(=O)CN(C)C(=O)c2ccc(COc3ccccc3)cc2)cc1OCC | . | - | - | -
Cc1sc2nc(CSCC(=O)NC(C)(C)C)[nH]c(=O)c2c1C | - | - | 54.7 | -
COc1cccc(NC(=O)Nc2ccncc2)c1 | - | - | - | -
NS(=O)(=O)c1ccc(CCNC(=O)C(=O)NCC2OCCN2S(=O)(=O)c2ccc(F)cc2)cc1 (stereo not drawn) | - | - | - | -
Cc1[nH]c2ccccc2c1C(=O)CN1CCC2(CC1)OCCO2 | - | - | - | -
N#C/C(=C/c1cn(CC(=O)O)c2ccccc12)C(=O)NCc1ccccc1 | 75 | - | - | -
COc1cccc(NC(=O)c2cc3c(=O)n4ccccc4nc3n(CC(C)C)c2=N)c1 | - | - | - | -
Cc1cc2ccccn2c1C(=O)c1ccncc1 | - | - | - | 69.3
O=C(C(=O)c1ccc(O)cc1)c1ccccc1 | - | 58 | - | -
CCOC(=O)c1c(S(=O)(=O)NCC(=O)Nc2cc(C)ccc2C)c(C)n(C)c1C | - | - | - | -
O=C(CS(=O)(=O)c1ccccc1)Nc1nc2ccccc2s1 | - | - | - | -
COc1ccc(CNC(=O)CSc2nnnn2Cc2ccccc2)cc1 | - | - | - | 51.7
CC(=O)c1ccc(NC(=O)C2CCN(S(=O)(=O)c3cccnc3)CC2)cc1 | - | - | - | -
Cc1nn(Cc2ccc(F)cc2)c(C)c1NC(=O)c1cc2ncc(Br)cn2n1 | - | - | - | -
c1ccc(C2(Cn3ccc4ccccc43)OCCO2)cc1 | - | - | - | -
COc1cccc(NC(=O)Cc2ccccc2)c1 | - | - | - | -
CC(c1ccccc1)n1cc(C(=O)NCCCn2ccnc2)nn1 (stereo not drawn) | - | - | - | 55
CCO[C@@H]1OC(C(=O)NCc2ccccc2)=C[C@H](C)[C@H]1CCCO | - | . | - | -
Cc1cccc(NC(=O)c2cc3c(=O)n4ccccc4nc3n(CC(C)C)c2=N)c1 | - | 68 | - | -
SMILES | pCIP destab | VLA-4 inh | Arr AP2 block | JMJD2C inh
C[C@@H]1O[C@@H](OC[C@H]2O[C@@H](Oc3cc(O)c4c(=O)cc(-c5ccc(O)c(O)c5)oc4c3)[C@H](O)[C@@H](O)[C@@H]2O)[C@H](O)[C@H](O)[C@H]1O | . | - | - | 99.6
COc1ccc(NC(=O)C2CCCCN2N)cc1OCC(C)C (stereo not drawn) | - | - | - | 80.4
COc1ccc(CC(=O)Oc2ccc(C(C)(C)C)cc2)cc1S(=O)(=O)N1CCOCC1 | . | - | - | -
Cn1ccnc1C(O)(c1ccccc1)c1nccn1C | - | - | - | -
Cc1cccc(NC(=O)CCSc2nc(C)cc(C)n2)c1 | - | - | - | -
COc1ccc(C#Cc2c(-c3ccccc3)n(-c3ccccc3)c3ccc(CO)cc23)cc1 | . | - | - | .
Cc1sc2nc(CSCC(=O)Nc3ccc(C(F)(F)F)cc3)[nH]c(=O)c2c1C | . | - | - | -
COc1ccc(OC)c2sc(N(CCCN(C)C)C(=O)c3ccc(S(=O)(=O)N4CCc5ccccc5C4)cc3)nc12 | . | 53 | . | -
Cn1c(N)c(C(=O)COC(=O)c2cc(S(=O)(=O)N3CCCCC3)ccc2Cl)c(=O)n(C)c1=O | - | - | - | -
Cc1cccc(NC(=O)C2CCN(S(=O)(=O)c3cccc4nsnc34)CC2)n1 | - | - | - | 51.7

Screening results from PubChem BioAssay.
